{"data": "Measurements gathered from unrelated publications", "organism": "Candida albicans", "read-out": "microbial growth", "note": "Protocols differ between the studies behind these lines."}
{"Compound": "N=C(N)N1CC=C(c2coc(C(=O)Nc3ccc(C4=CCN(C(=N)N)CC4)c(F)c3)c2)CC1", "method": "broth dilution", "time": "48 h", "setting": "clinical isolate", "MIC": "0.78 µg/mL"}
{"Compound": "CCOC(=O)CON", "strain": "SC5314", "MIC": "32 µg/mL"}
{"Compound": "CC1=NN(CNC(=O)c2ccccc2)C(=O)C1=NNn1c(-c2ccccc2)nc2ccccc2c1=O", "method": "broth dilution", "MIC": "104 µM"}
{"Compound": "OC(Cn1cncn1)(Cn1cncn1)c1ccc(F)cc1F", "strain": "SC5314", "MIC": "2 µg/mL"}
{"Compound": "O=C(CCCCCC[P+](c1ccccc1)(c1ccccc1)c1ccccc1)Nc1ccc(O)c(O)c1.[Br-]", "method": "broth dilution", "strain": "ATCC90028", "time": "24 h", "MIC": "32 µg/mL"}
{"Compound": "O=C1NN=C(N=Cc2ccc(O)cc2O)C1=NNn1c(-c2ccccc2)nc2ccccc2c1=O", "method": "broth dilution", "MIC": "53.5 µM"}
{"Compound": "CC[C@@H]([C@H](C)O)n1ncn(-c2ccc(N3CCN(c4ccc(OC[C@@H]5CO[C@@](Cn6cncn6)(c6ccc(F)cc6F)C5)cc4)CC3)cc2)c1=O", "strain": "ATCC10231", "time": "72 h", "MIC": "< 0.3 µM"}
{"Compound": "CC1=NN(CNc2c(O)c(S(=O)(=O)O)cc3ccccc23)C(=O)C1=NNn1c(-c2ccccc2)nc2ccccc2c1=O", "method": "broth dilution", "MIC": "41.8 µM"}
{"Compound": "O=C(CCCCCCCC[P+](c1ccccc1)(c1ccccc1)c1ccccc1)Nc1ccc(O)c(O)c1.[Br-]", "method": "broth dilution", "strain": "ATCC90028", "time": "24 h", "MIC": "> 32 µg/mL"}
{"Compound": "OC(Cn1cncn1)(Cn1cncn1)c1ccc(F)cc1F", "method": "broth dilution", "strain": "ATCC10231", "MIC": "1 µg/mL"}
{"Compound": "O=C(CCc1cc(O)c(O)c(O)c1)NCCCCCCCC[P+](c1ccccc1)(c1ccccc1)c1ccccc1.[Br-]", "method": "broth dilution", "strain": "ATCC90028", "time": "24 h", "MIC": "> 32 µg/mL"}
{"Compound": "CC(=O)NCN1N=C(C)C(=NNn2c(-c3ccccc3)nc3ccccc3c2=O)C1=O", "method": "broth dilution", "MIC": "120 µM"}
{"Compound": "O=C(CCCCCC[P+](c1ccccc1)(c1ccccc1)c1ccccc1)Nc1cc(O)c(O)c(O)c1.[Br-]", "method": "broth dilution", "strain": "ATCC90028", "time": "24 h", "MIC": "> 32 µg/mL"}
{"Compound": "CC1=NN(CNc2ccccc2[N+](=O)[O-])C(=O)C1=NNn1c(-c2ccccc2)nc2ccccc2c1=O", "method": "broth dilution", "MIC": "50.4 µM"}
{"Compound": "CCc1nc(N)nc(N)c1C#CCc1cc(OC)ccc1OC", "method": "resazurin", "MIC": "250 µM"}
